From ChEMBL document CHEMBL1122522, “Conformationally restricted retinoids” (1984)
Each block holds one compound with its values, some of them ahead of it.

Tests used:
[1] = tested on: Cricetinae gen. sp.; assay: Activity of compound the was expressed as ratio of active hamster tracheal organ cultures(TOC) to the total cultures at 10e-9 M concentration; 4/7; assay type: functional, Cricetulus griseus, Trachea
Procedure, shortened: (§1)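 Tracheal organ cultures came from vitamin A-deficient hamsters. Each culture was scored for reversal of keratinization and reported as active cultures out of total cultures at each retinoid concentration tested (10⁻⁸ to 10⁻¹² M). The protocol followed earlier published methods.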

[2] = tested on: Cricetinae gen. sp.; assay: Activity of compound the was expressed as ratio of active hamster tracheal organ cultures(TOC) to the total cultures at 10e-8 M concentration; 6/7; assay type: functional, Cricetulus griseus, Trachea; procedure, shortened: as §1
[3] = tested on: Cricetinae gen. sp.; assay: Activity of compound the was expressed as ratio of active hamster tracheal organ cultures(TOC) to the total cultures at 10e-10 M concentration; 3/7; assay type: functional, Cricetulus griseus, Trachea; procedure, shortened: as §1
[4] = target: T1, Ornithine decarboxylase (Mus musculus) (UniProt P00860); assay: Inhibition of the induction of ornithine decarboxylase in mouse epidermis by the tumor promoter 12-O-tetradecanoylphorbol-13-acetate (ODC) at dose 1.7 nmol
T1 sequence (whole entry): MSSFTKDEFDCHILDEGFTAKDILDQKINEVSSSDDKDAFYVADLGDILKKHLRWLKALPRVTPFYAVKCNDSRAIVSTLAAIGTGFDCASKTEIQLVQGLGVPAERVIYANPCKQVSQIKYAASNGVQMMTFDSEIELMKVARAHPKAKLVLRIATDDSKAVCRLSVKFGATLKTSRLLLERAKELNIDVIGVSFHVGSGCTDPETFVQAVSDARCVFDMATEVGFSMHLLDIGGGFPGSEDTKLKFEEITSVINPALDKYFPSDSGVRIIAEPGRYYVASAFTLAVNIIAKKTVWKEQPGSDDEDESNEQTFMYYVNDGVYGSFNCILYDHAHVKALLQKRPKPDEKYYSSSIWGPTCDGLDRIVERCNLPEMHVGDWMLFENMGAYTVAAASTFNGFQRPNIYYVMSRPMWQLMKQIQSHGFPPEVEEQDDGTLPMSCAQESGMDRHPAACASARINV

[5] = tested on: Cricetinae gen. sp.; assay: Molarity required to effect reversal of keratinization in 50% of cultures.; assay type: functional, Cricetulus griseus
[6] = target: T1, Ornithine decarboxylase (Mus musculus); assay: Inhibition of the induction of ornithine decarboxylase in mouse epidermis by the tumor promoter 12-O-tetradecanoylphorbol-13-acetate (ODC) at dose 17 nmol
[7] = tested on: Cricetinae gen. sp.; assay: Activity of compound the was expressed as ratio of active hamster tracheal organ cultures(TOC) to the total cultures at 10e-10 M concentration; 1/7; assay type: functional, Cricetulus griseus, Trachea; procedure, shortened: as §1
[8] = tested on: Cricetinae gen. sp.; assay: Activity of compound the was expressed as ratio of active hamster tracheal organ cultures(TOC) to the total cultures at 10e-8 M concentration; 2/7; assay type: functional, Cricetulus griseus, Trachea; procedure, shortened: as §1
[9] = target: T1, Ornithine decarboxylase (Mus musculus); assay: Inhibition of the induction of ornithine decarboxylase in mouse epidermis by the tumor promoter 12-O-tetradecanoylphorbol-13-acetate (ODC) at dose 17 nmol; Inhibition not significant
[10] = tested on: Cricetinae gen. sp.; assay: Activity of compound the was expressed as ratio of active hamster tracheal organ cultures(TOC) to the total cultures at 10e-9 M concentration; 1/7; assay type: functional, Cricetulus griseus, Trachea; procedure, shortened: as §1
[11] = target: T1, Ornithine decarboxylase (Mus musculus); assay: Inhibition of the induction of ornithine decarboxylase in mouse epidermis by the tumor promoter 12-O-tetradecanoylphorbol-13-acetate (ODC) at dose 1.7 nmol; Inhibition not significant
[12] = tested on: Cricetinae gen. sp.; assay: Activity of compound the was expressed as ratio of active hamster tracheal organ cultures(TOC) to the total cultures at 10e-8 M concentration; 1/5; assay type: functional, Cricetulus griseus, Trachea; procedure, shortened: as §1
[13] = tested on: Cricetinae gen. sp.; assay: Activity of compound the was expressed as ratio of active hamster tracheal organ cultures(TOC) to the total cultures at 10e-9 M concentration; 1/5; assay type: functional, Cricetulus griseus, Trachea; procedure, shortened: as §1
[14] = tested on: Cricetinae gen. sp.; assay: Activity of compound the was expressed as ratio of active hamster tracheal organ cultures(TOC) to the total cultures at 10e-9 M concentration; 2/6; assay type: functional, Cricetulus griseus, Trachea; procedure, shortened: as §1
[15] = target: T1, Ornithine decarboxylase (Mus musculus); assay: Inhibition of the induction of ornithine decarboxylase in mouse epidermis by the tumor promoter 12-O-tetradecanoylphorbol-13-acetate (ODC) at dose 17 nmol * inhibition not significant
[16] = target: T1, Ornithine decarboxylase (Mus musculus); assay: Inhibition of the induction of ornithine decarboxylase in mouse epidermis by the tumor promoter 12-O-tetradecanoylphorbol-13-acetate (ODC) at dose 1.7 nmol * p<0.001* inhibition not significant
[17] = tested on: Cricetinae gen. sp.; assay: Activity of compound the was expressed as ratio of active hamster tracheal organ cultures(TOC) to the total cultures at 10e-8 M concentration; 4/7; assay type: functional, Cricetulus griseus, Trachea; procedure, shortened: as §1
[18] = tested on: Cricetinae gen. sp.; assay: Activity of compound the was expressed as ratio of active hamster tracheal organ cultures(TOC) to the total cultures at 10e-12 M concentration; 4/15; assay type: functional, Cricetulus griseus, Trachea
[19] = tested on: Cricetinae gen. sp.; assay: Activity of compound the was expressed as ratio of active hamster tracheal organ cultures(TOC) to the total cultures at 10e-10 M concentration; 21/22; assay type: functional, Cricetulus griseus, Trachea
[20] = tested on: Cricetinae gen. sp.; assay: Activity of compound the was expressed as ratio of active hamster tracheal organ cultures(TOC) to the total cultures at 10e-11 M concentration; 17/22; assay type: functional, Cricetulus griseus, Trachea
[21] = Percent survivors at dose 33 umol/kg day; assay type: functional, Mus musculus
Procedure, shortened: (§2)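 Adult female Swiss mice (20–25 g) had chow and water ad libitum. The retinoid was homogenized as a suspension in aqueous 8% Cremophor EL plus 10% propylene glycol. It was given ip as 10 weekday injections over 14 days. Controls received vehicle alone. Survivors were weighed on days 1, 5, 10 and 15, and dates of death were recorded. Survival was scored at days 8 and 15.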

[22] = Percent survivors at dose 200 umol/kg day; assay type: functional, Mus musculus; procedure, shortened: as §2
[23] = organism: Mus musculus; assay: Tested for percentage of mice with papillomas in a 20-week anti-papilloma experiment in female CD-1 mice at dose 170 nmol
[24] = organism: Mus musculus; assay: Tested for relative activity in a 20-week anti-papilloma experiment in female CD-1 mice at dose 17 nmol; assay type: functional
Procedure, shortened: (§3)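 Female Charles River CD-1 mice, 8 weeks old, in random groups of 25–30, were shaved 2 days before initiation with 200 nmol DMBA in acetone on the back. From 2 weeks on, 8.5 nmol TPA was applied twice weekly for 20 weeks. Retinoid in 0.2 mL acetone, or acetone alone for controls, was given 1 h before each TPA dose. Papillomas were counted weekly, and mean papillomas per mouse were compared with controls at 20 weeks.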

[25] = Percent survivors at dose 100 umol/kg day; assay type: functional, Mus musculus; procedure, shortened: as §2
[26] = tested on: Cricetinae gen. sp.; assay: Activity of compound the was expressed as ratio of active hamster tracheal organ cultures(TOC) to the total cultures at 10e-10 M concentration; 18/19; assay type: functional, Cricetulus griseus, Trachea; procedure, shortened: as §1
[27] = Mortality range in days at dose 300 umol/kg day; 10-14; assay type: functional, Mus musculus; procedure, shortened: as §2
[28] = organism: Mus musculus; assay: Percent decrease in average number of papillomas at dose 170 nmol *-p<0.001; assay type: functional; procedure, shortened: as §3
[29] = Percent survivors at dose 67 umol/kg day; assay type: functional, Mus musculus; procedure, shortened: as §2
[30] = organism: Mus musculus; assay: Tested for relative activity in a 20-week anti-papilloma experiment in female CD-1 mice at dose 1.7 nmol; assay type: functional; procedure, shortened: as §3
[31] = tested on: Cricetinae gen. sp.; assay: Activity of compound the was expressed as ratio of active hamster tracheal organ cultures(TOC) to the total cultures at 10e-12 M concentration; 3/19; assay type: functional, Cricetulus griseus, Trachea; procedure, shortened: as §1
[32] = Percent survivors at dose 300 umol/kg day; assay type: functional, Mus musculus; procedure, shortened: as §2
[33] = Mortality range in days at dose 200 umol/kg day; 14-15; assay type: functional, Mus musculus; procedure, shortened: as §2
[34] = tested on: Cricetinae gen. sp.; assay: Activity of compound the was expressed as ratio of active hamster tracheal organ cultures(TOC) to the total cultures at 10e-11 M concentration; 10/20; assay type: functional, Cricetulus griseus, Trachea; procedure, shortened: as §1
[35] = organism: Mus musculus; assay: Percent decrease in average number of papillomas at dose 17 nmol *-p<0.001; assay type: functional; procedure, shortened: as §3
[36] = Mortality range in days at dose 600 umol/kg day; 7-13; assay type: functional, Mus musculus; procedure, shortened: as §2
[37] = organism: Mus musculus; assay: Percent decrease in average number of papillomas at dose 1.7 nmol *-p<0.01; assay type: functional; procedure, shortened: as §3
[38] = Percent survivors at dose 600 umol/kg day; assay type: functional, Mus musculus; procedure, shortened: as §2

inhibition [4]: 33%
inhibition [6]: 56%
SMILES: CC1=C(/C=C/C(C)=C/C=C/c2ccc(C(=O)O)cc2)C(C)(C)CCC1 [PELRETIN]
Activity [1]: 57%
Activity [2]: 6%
Activity [3]: 3%
ED50 [5]: 4e-10

inhibition [9]: 23%
inhibition [11]: 9%
SMILES: CC1=C(c2ccc(/C=C/C(C)=C/C(=O)O)c(C)c2)C(C)(C)CCC1
Activity [7]: 1%
Activity [8]: 2%
Activity [10]: 1%
ED50 [5]: >1e-08

SMILES: CC1=C(/C=C/c2ccc(/C(C)=C/C(=O)O)cc2)C(C)(C)CCC1
Activity [12]: 1%
Activity [13]: 1%
ED50 [5]: >1e-08

inhibition [15]: 0%
inhibition [16]: 12%
SMILES: CCOC(=O)c1ccc(C2CC2c2ccc3c(c2)C2CCC3C2)cc1 (stereo not given)
Activity [7]: 1%
Activity [14]: 33%
ED50 [5]: 5e-09
Activity [17]: 4%

SMILES: CC1(C)CCC(C)(C)c2cc(-c3ccc4cc(C(=O)O)ccc4c3)ccc21
Activity [18]: 4%
ED50 [5]: 3e-12
Activity [19]: 21%
Activity [20]: 17%

SMILES: CC1=C(/C=C/C(C)=C/C=C/C(C)=C/C(=O)O)C(C)(C)CCC1 [TRETINOIN]
Survivors at day 8 [21]: 100%
Survivors at day 15 [21]: 100%
Survivors at day 8 [22]: 100%
Survivors at day 15 [22]: 63%
mice with papillomas % [23]: 40%
Activity [24]: 47%
Survivors at day 8 [25]: 100%
Survivors at day 15 [25]: 100%
Activity [26]: 18%
Mortality range [27]: 14 days
Decrease [28]: 89.6%
Survivors at day 8 [29]: 100%
Survivors at day 15 [29]: 100%
Activity [30]: 69%
Activity [31]: 3%
Survivors at day 8 [32]: 100%
Survivors at day 15 [32]: 0%
Mortality range [33]: 15 days
Activity [34]: 10%
Decrease [35]: 74.1%
ED50 [5]: 1e-11
Mortality range [36]: 13 days
Decrease [37]: 56.2%
Survivors at day 8 [38]: 95%
Survivors at day 15 [38]: 0%
